Measurements pooled from the literature.
Protocols differ between the studies behind these lines.
ache: Acetylcholinesterase (ache, Electrophorus electricus, UniProt O42275)
ADORA1: Adenosine receptor A1 (ADORA1, Homo sapiens, UniProt P30542)
CARM1: Histone-arginine methyltransferase CARM1 (CARM1, Homo sapiens, UniProt Q86X55)

Compound	target	test	test system	conditions	inhibition [%]
O=C(NC1C2CCN(CC2)C1Cc1cccnc1)c1cc2ccccc2o1 (centres unmarked)	5-hydroxytryptamine receptor 3A (Htr3a, Mus musculus, UniProt P23979)	ligand displacement, radioligand		10 µM	59
C1=CSC(=C2SC=CS2)S1	Ubiquitin carboxyl-terminal hydrolase 5 (USP5, Homo sapiens, UniProt P45974)	enzyme activity, inhibitor		17 µM	54
COc1cc2c(cc1OC)C(=O)N(Cc1cccc(N3CCCCC3)n1)C2	ache	enzyme activity, inhibitor		1 µM	18.8
CCN1CCN(Cc2ccc(NC(=O)c3ccc(C)c(Oc4ccnc5[nH]ccc45)c3)cc2C(F)(F)F)CC1	Serine/threonine-protein kinase/endoribonuclease IRE1 (ERN1, Homo sapiens, UniProt O75460)	target engagement in cells, inhibitor, chemoproteomics	Huh-7	1 µM	-16.7
O[C@@H]1[C@H](O)CO[C@H]1n1cnc2c(NCc3cccc(Br)c3)nc(Cl)nc21	ADORA1	ligand displacement, radioligand		10 µM, cell membranes	< 10
COc1cc2c(cc1OC)C(=O)N(CC1CCN(Cc3cccnc3)CC1)C2	ache	enzyme activity, inhibitor		1 µM	-0.52
O[C@@H]1[C@H](O)CO[C@H]1n1cnc2c(NCc3cccc(I)c3)nc(Cl)nc21	ADORA1	ligand displacement, radioligand		10 µM, cell membranes	< 10
CCN(c1cc(C#CCN2CCOCC2)cc(C(=O)NCc2c(C)cc(C)[nH]c2=O)c1C)[C@H]1CC[C@H](N(C)CCOC)CC1	CARM1	enzyme activity, inhibitor		1 µM	-3
COc1cc2c(cc1OC)C(=O)N(Cc1ccncc1)C2	ache	enzyme activity, inhibitor		1 µM	2.62
O=C1N=C(N2CCCCN2)S/C1=C\c1ccc(F)cc1O	Neuromedin-K receptor (TACR3, Homo sapiens, UniProt P29371)	ligand displacement, radioligand		10 µM	< 10
COc1ccc2[nH]cc(/C=C/c3ccc(O)cc3)c2c1	Amyloid-beta precursor protein, monomer (APP, Homo sapiens, UniProt P05067)	amyloid aggregation, inhibitor, fluorescence		25 µM	44
COc1cc2c(cc1OC)C(=O)N(CC1CCN(CC3CCNC3)CC1)C2 (centres unmarked)	ache	enzyme activity, inhibitor		1 µM	4.86
O[C@@H]1[C@H](O)CO[C@H]1n1cnc2c(NCc3cccc(F)c3)nc(Cl)nc21	ADORA1	ligand displacement, radioligand		10 µM, cell membranes	10
O=C(c1ccc(F)cc1)N(Cc1ccccc1)C1CCCCC1	ADORA1	cell-free assay		10 µM	8
c1cc2cc(C3=NCCN3)ccc2cc1C1=NCCN1	Rac GTPase-activating protein 1 (Homo sapiens, UniProt Q9H0H5)	enzyme activity, inhibitor, ADP detection		10 µM	50.4
CC/C(=N\NC(=O)NCc1cccc(O)c1)c1ccc(O)c(C)c1O	Ribosomal protein S6 kinase beta-2 (RPS6KB2, Homo sapiens, UniProt Q9UBS0)	enzyme activity, inhibitor		0.1 µM	22.7
COc1cc2c(cc1OC)C(=O)N(CC1CCNCC1)C2	ache	enzyme activity, inhibitor		1 µM	2.49
COc1cc(NC(C)=O)c(Cl)cc1C(=O)Nc1nccs1	ADORA1	cell-free assay		10 µM	25.2
COc1cc2c(cc1OC)C(=O)N(CC1CCN(Cc3ccccc3)CC1)C2	ache	enzyme activity, inhibitor		1 µM	20.4
Nc1ncnc2c1ncn2[C@@H]1O[C@H](CSCCNC(=O)NCc2ccccc2)[C@@H](O)[C@H]1O	CARM1	enzyme activity, inhibitor, radiometric		10 µM	> 95
